Test results as given in ChEMBL document CHEMBL1134473, “Synthesis and biological evaluation of pyrrolinic isosteres of rilmenidine. Discovery of cis-/trans-dicyclopropylmethyl-(4,5-dimethyl-4,5-dihydro-3H-pyrrol-2-yl)-amine (LNP 509), an I1 imidazoline receptor selective ligand with hypotensive activity” (J Med Chem, 2001).

Test: Displacement of [3H]RX-821002 from alpha-2 adrenergic receptor of calf frontal cortex membranes
Format: tissue-based, Bos taurus
Outline: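 Calf frontal cortex membranes (0.5 mg protein/mL) incubated 60 min at 25 °C with 0.8 nM [3H]RX821002 plus 0.3 µM 5HT to mask 5HT1A sites, in 50 mM sodium phosphate pH 7.4, drug 10^-9 to 10^-4 M. Nonspecific binding with 10 µM phentolamine. Bound ligand separated by GF/C filtration and counted. Three experiments in triplicate; Ki by Cheng-Prusoff.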

Log Ki | Compound
> -5 | C1CN=C(NC(C2CC2)C2CC2)C1
> -5 | C1CCC2N=C(NC(C3CC3)C3CC3)CC2C1 (stereo not drawn)
> -5 | CC1CCC(NC(C2CC2)C2CC2)=N1 (stereo not drawn)
> -5 | CC1CCN=C1NC(C1CC1)C1CC1 (stereo not drawn)
> -5 | CCC1CCC(NC(C2CC2)C2CC2)=N1 (stereo not drawn)
> -5 | CC1CN=C(NC(C2CC2)C2CC2)C1 (stereo not drawn)
> -5 | CC1CC(NC(C2CC2)C2CC2)=NC1C (mixture of isomers)
-7.25 | C1COC(NC(C2CC2)C2CC2)=N1 [RILMENIDINE]
